These results are taken from ChEMBL document CHEMBL1687814, “Testing nucleoside analogues as inhibitors of Bacillus anthracis spore germination in vitro and in macrophage cell culture” (Antimicrob Agents Chemother, 2010).

In data set [1] the test system is J774.A1. Kind of data set: Cytotoxicity against mouse J774A1 cells. The format is cell-based. The method in brief:
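Uninfected J774A.1 macrophages, seeded at 8 × 10^5 cells/ml in serum-free DMEM, were given analogues at various final concentrations. Necrosis was assessed by 20 μM propidium iodide fluorescence at 617 nm, in parallel with the infected wells.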

Data set [2] has as its system Bacillus anthracis. The data set is described as follows: Activation of Bacillus anthracis Sterne 34F2 spore germination after 1 hr. The data set is classed as functional, organism-based.
In data set [3] the test system is Bacillus anthracis. Kind of data set: Inhibition of inosine/L-alanine-induced Bacillus anthracis Sterne 34F2 spore germination pretreated for 15 mins before inosine/L-alanine challenge. The data set is classed as functional, organism-based.
For data set [4], the system named is Bacillus anthracis. Kind of data set: Antibacterial activity against Bacillus anthracis Sterne 34F2 infected in mouse J774A.1 cells assessed as protection against bacteria-induced cytotoxicity using propidium iodide staining after 3 hrs measured every hours for up to 7 hrs. The data set is classed as functional, organism-based.
Data set [5] relates to Bacillus anthracis. The data set is described as follows: Ratio of IC50 for inosine/L-alanine-induced Bacillus anthracis Sterne 34F2 spore germination to IC50 for Bacillus anthracis Sterne 34F2 infected in mouse J774A.1 cells assessed as protection against bacteria-induced cytotoxicity. The format is functional.
Data set [6] in a line: Increase of Bacillus anthracis Sterne 34F2-induced cytotoxicity in mouse J774A.1 cells using propidium iodide staining measured after 5 hrs infection. The data set is classed as cell-based. The following applies: bacillus anthracis str. sterne.
Setting [7] is: Bacillus anthracis, Sterne 34F2, read-out: IC50.
Where [8] appears, read: Bacillus anthracis, Sterne 34F2, J774.A1, read-out: IC50.

Molecules are shown by their SMILES. Active and inactive are the calls of the source. No cut-off for these calls is given here.

Broadly, the IC50 is the concentration needed to halve the response being measured. Turning to `O=c1cc[nH]c(=S)[nH]1` [THIOURACIL], in data set [1], the Activity result is “Non-toxic”. Besides, the result in data set [2] was inactive. Moreover, the concentration for half-maximal inhibition (IC50) result in data set [3] and in data set [4] was “Not Active” throughout.

Consider `Nc1ncnc2c1nc(N)n2[C@@H]1O[C@H](CO)[C@@H](O)[C@H]1O`, for which the Activity entry in data set [1] was “Non-toxic”. The result in data set [2] was inactive. Besides, the concentration for half-maximal inhibition (IC50) entry in data set [3] and in data set [4] was “Not Active” each time.

For `Nc1cc(S)nc(N)n1`, the Activity result in data set [1] is on record as “Non-toxic”. In data set [2], the outcome was inactive. In addition, the IC50 result in data set [3] and in data set [4] was “Not Active” each time.

For `Sc1ncccn1` [2-MERCAPTOPYRIMIDINE], the Activity entry in data set [1] was “Non-toxic”. The outcome in data set [2] was inactive. Moreover, the concentration for half-maximal inhibition (IC50) entry in data set [3] and in data set [4] was “Not Active” throughout.

In the case of `Nc1nc2c(ncn2[C@@H]2O[C@H](CO)[C@@H](O)[C@H]2O)c(=S)[nH]1` [THIOGUANOSINE], the Activity entry in data set [1] was “Non-toxic”. Further, the “Ratio IC50” value in data set [5] was 300. In addition, the IC50 in data set [3] (setting [7]) amounted to 1000 µM; in data set [4] (setting [8]), 4 µM.

`Nc1nc2c(nc(O)n2[C@@H]2O[C@H](CO)[C@@H](O)[C@H]2O)c(=O)[nH]1` [8-HYDROXYGUANOSINE]: the results for the Activity result in data set [1] and in data set [6] were “Non-toxic” and “Toxic”, respectively. The IC50 entry in data set [3] and in data set [4] was “Not Active” each time.

As for `OC[C@H]1O[C@@H](n2cnc3c(O)nc(O)nc32)[C@H](O)[C@@H]1O` [XANTHOSINE], the Activity entry in data set [1] is recorded as “Non-toxic”. The results for the concentration for half-maximal inhibition (IC50) in data set [3] (setting [7]) and in data set [4] were 7190 µM and “Not Active”, respectively.

For `O=C(Nc1ncnc2c1ncn2[C@@H]1O[C@H](CO)[C@@H](O)[C@H]1O)c1ccccc1`, the values for the Activity result in data set [1] and in data set [6] were “Non-toxic” and “Toxic”, respectively. Also, the half-maximal inhibitory concentration (IC50) in data set [3] (setting [7]) is 1140 µM; in data set [4] it was “Not Active”.

On to `OC[C@H]1O[C@@H](n2cnc3c(N4CCCCC4)ncnc32)[C@H](O)[C@@H]1O`, for which, in data set [1], the Activity entry is reported as “Non-toxic”. Further, the IC50 in data set [3] (setting [7]) was 1090 µM; in data set [4], “Not Active”.

Take `C[C@@H](N)C(=O)O` [D-ALANINE]: the Activity entry in data set [1] was “Non-toxic”. Also, the 50% inhibitory concentration (IC50) in data set [3] (setting [7]) and in data set [4] (setting [8]) was 20 µM in each case.

With `CNc1ncnc2c1ncn2[C@@H]1O[C@H](CO)[C@@H](O)[C@H]1O`, the Activity entry in data set [1] is listed as “Non-toxic”. The values for the IC50 in data set [3] (setting [7]) and in data set [4] were 190 µM and “Not Active”, respectively.

As for `CCN(CC)c1ncnc2c1ncn2[C@@H]1O[C@H](CO)[C@@H](O)[C@H]1O`, the Activity entry in data set [1] is given as “Non-toxic”. For the same compound, the concentration for half-maximal inhibition (IC50) in data set [3] (setting [7]) is 310 µM; in data set [4], “Not Active”.

For the compound `N#Cc1ncnc2nc[nH]c12`, in data set [1], the Activity entry was “Non-toxic”. Moreover, the IC50 result in data set [3] and in data set [4] was “Not Active” throughout.

Consider `Nc1nc2nc[nH]c2c(=S)[nH]1` [THIOGUANINE], for which, in data set [1], the Activity result is recorded as “Non-toxic”. Further, the IC50 result in data set [3] is “Not Active”; in data set [4] (setting [8]) it was 2 µM.

As to `CSc1ncnc2c1ncn2[C@@H]1O[C@H](CO)[C@@H](O)[C@H]1O`, the Activity result in data set [1] is “Non-toxic”. For the same compound, the figures for the IC50 in data set [3] (setting [7]) and in data set [4] were 320 µM and “Not Active”, respectively.

For the compound `CC(=O)N1CCN(c2ncnc3c2ncn3[C@@H]2O[C@H](CO)[C@@H](O)[C@H]2O)CC1`, the Activity result in data set [1] is recorded as “Non-toxic”. The IC50 in data set [3] (setting [7]) was 50 µM; in data set [4], “Not Active”.

As for `CN(Cc1ccccc1)c1ncnc2c1ncn2[C@@H]1O[C@H](CO)[C@@H](O)[C@H]1O`, the Activity entry is given as “Non-toxic” in data set [1] and “Toxic” in data set [6]. For the same compound, the IC50 in data set [3] (setting [7]) is 120 µM; in data set [4], “Not Active”.

As for `Sc1ncnc2nc[nH]c12` [MERCAPTOPURINE ANHYDROUS], the Activity entry in data set [1] is “Non-toxic”. For the same compound, the IC50 result is “Not Active” in data set [3] and 400 µM in data set [4] (setting [8]).

Consider `Sc1ccncc1` [4-MERCAPTOPYRIDINE], for which the Activity result in data set [1] is given as “Non-toxic”. Besides, the result in data set [2] was inactive. Also, the IC50 result in data set [3] and in data set [4] was “Not Active” throughout.

`Nc1ncnc2c1ncn2[C@@H]1O[C@H](CO)[C@@H](O)[C@H]1O` [ADENOSINE]: the Activity entry in data set [1] was “Non-toxic”. The IC50 entry in data set [3] and in data set [4] was “Not Active” in each case.

As for `Nc1ncnc2c1ccn2[C@@H]1O[C@H](CO)[C@@H](O)[C@H]1O` [TUBERCIDIN], in data set [1], the Activity entry is on record as “Non-toxic”. The half-inhibitory concentration (IC50) entry in data set [3] and in data set [4] was “Not Active” throughout.

Consider `Nc1nc2c(ncn2COC(CO)CO)c(=O)[nH]1` [GANCICLOVIR], for which the Activity entry in data set [1] was “Non-toxic”. The IC50 result in data set [3] and in data set [4] was “Not Active” throughout.

Turning to `Nc1nc(N)c2ncn([C@@H]3O[C@H](CO)[C@@H](O)[C@H]3O)c2n1`, the Activity result in data set [1] is “Non-toxic”. Moreover, the IC50 in data set [3] (setting [7]) was 700 µM; in data set [4], “Not Active”.

Consider `OC[C@H]1O[C@@H](n2cnc3c(S)ncnc32)[C@H](O)[C@@H]1O` [THIOINOSINE], for which the Activity result in data set [1] is “Non-toxic”. The IC50 entry in data set [3] is “Not Active”; in data set [4] (setting [8]), 40 µM.

As for `Sc1ccccn1` [2-MERCAPTOPYRIDINE], the Activity result in data set [1] is recorded as “Non-toxic”. In addition, the result in data set [2] was inactive. For the same compound, the half-maximal inhibitory concentration (IC50) result in data set [3] and in data set [4] was “Not Active” throughout.

With `COc1nc(N)nc2c1ncn2[C@@H]1O[C@H](CO)[C@@H](O)[C@H]1O`, the Activity result in data set [1] is listed as “Non-toxic”. The IC50 is 350 µM in data set [3] (setting [7]) and “Not Active” in data set [4].
